Drawing on ChEMBL document CHEMBL1141003, “Carbon analogs of antifungal dioxane-triazole derivatives: synthesis and in vitro activities” (Bioorg Med Chem Lett, 2008), this text covers MIC, Survival and Activity for ten compounds.

The term MIC denotes the least concentration at which growth counts as inhibited.

≈ marks a conversion by molar mass, not a printed value.

Series [1] has as its system Candida albicans. The series can be described thus: Antimicrobial activity against Candida albicans ATCC 24433 by broth microdilution method. The format is functional. The method in brief:
(§1)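 MICs were determined by NCCLS-guideline broth microdilution in RPMI1640 medium at 35 °C against Candida strains.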
On the technique in general: In broth dilution the organism is exposed to a series of concentrations in liquid medium.

The test system of series [2] is Candida albicans. The series can be described thus: Antimicrobial activity against Candida albicans SANK 51486 by broth microdilution method. The format is functional. In outline:
as §1

The test system of series [3] is Candida albicans. The series can be described thus: Antimicrobial activity against Candida albicans TIMM 3164 by broth microdilution method. The format is functional. The method in brief:
as §1

Series [4] concerns Candida albicans. Briefly: Antimicrobial activity against Candida albicans ATCC 64550 by broth microdilution method. It counts as functional. The method in brief: as §1
For series [5], the system named is Candida parapsilosis. Briefly: Antimicrobial activity against Candida parapsilosis ATCC 90018 by broth microdilution method. It counts as functional. The conditions noted are these: Lodderomyces parapsilosis. In outline:
as §1

The subject of series [6] is Nakaseomyces glabratus. Briefly: Antimicrobial activity against Candida glabrata ATCC 90030 by broth microdilution method. It counts as functional. The method in brief:
as §1

In series [7] the test system is Pichia kudriavzevii. The series can be described thus: Antimicrobial activity against Candida krusei ATCC 6258 by broth microdilution method. It counts as functional. In outline: as §1
In series [8] the test system is Candida tropicalis. Briefly: Antimicrobial activity against Candida tropicalis ATCC 750 by broth microdilution method. It counts as functional. The method in brief:
as §1

Series [9] deals with Cryptococcus neoformans. The series can be described thus: Antimicrobial activity against Cryptococcus neoformans TIMM 1855 by broth microdilution method. It counts as functional. The method in brief:
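NCCLS broth microdilution MIC determination at 35 °C for Cryptococcus neoformans.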

For series [10], the system named is Aspergillus fumigatus. The series can be described thus: Antimicrobial activity against Aspergillus fumigatus SANK 10569 by broth microdilution method. It counts as functional. The method in brief:
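Broth microdilution following NCCLS guidelines. Aspergillus strains incubated at 30 °C in RPMI1640 medium. The MIC was read as the endpoint.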

Series [11] deals with Aspergillus flavus. The series can be described thus: Antimicrobial activity against Aspergillus flavus SANK 18497 by broth microdilution method.
Series [12] relates to Aspergillus fumigatus. The series can be described thus: Antimicrobial activity against Aspergillus fumigatus ATCC 26430 by broth microdilution method.
The test system of series [13] is Candida albicans. Briefly: Antimicrobial activity against Candida albicans 427 infected ddY mouse assessed as survival at 20 mg/kg, po administered after 1 hr, 4 hrs, 24 hrs of infection. It counts as functional. The method in brief:
(§2)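 ddY mice (n = 10) infected systemically by intravenous injection of C. albicans 427, 5.5 × 10⁶ CFU/mouse. Treatment 20 mg/kg/administration, given 1, 4 and 24 h after infection, orally or ip as per line. Survival recorded 21 days after administration.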

Series [14] relates to Candida albicans. The series can be described thus: Antimicrobial activity against Candida albicans 427 infected ddY mouse assessed as survival at 20 mg/kg, ip administered after 1 hr, 4 hrs, 24 hrs of infection. The format is functional. The conditions noted are these: route intraperitoneal. In outline: as §2
The subject of series [15] is Mus musculus. Briefly: Toxicity in ddY mouse at 500 mg/kg, po once daily for 4 days. The conditions noted are these: in vivo, 96 h.
Series [16] relates to Candida albicans. Briefly: Antimicrobial activity against Candida albicans 427 infected ddY mouse assessed as survival rate at 20 mg/kg, po administered after 1 hr, 4 hrs, 24 hrs of infection. It counts as functional. The method in brief:
as §2

As to `C[C@@H](C[C@H]1CO[C@H](/C=C/c2ccc(C(F)(F)F)cc2)OC1)[C@](O)(Cn1cncn1)c1ccc(F)cc1F.O=C(O)C(=O)O`, the MIC was 0.031 µg/mL in series [1]; at most 0.008 µg/mL in [2]; 0.016 µg/mL in [3]; 1 µg/mL in series [4]; 0.031 µg/mL in series [5]; 1 µg/mL in [6]. Also, the minimal inhibitory concentration (MIC) in [7] was determined as 0.063 µg/mL; in series [8] it was 0.125 µg/mL; in series [9], 0.016 µg/mL; in [10] it was 0.25 µg/mL; in series [11], 0.5 µg/mL; in series [12] it was 0.25 µg/mL.
With `C[C@@H](C[C@H]1CO[C@H](/C=C/C=C/c2ccc(C(F)(F)F)cc2)OC1)[C@](O)(Cn1cncn1)c1ccc(F)cc1F.O=C(O)C(=O)O`, the MIC in series [1] was 0.016 µg/mL; in [2], at most 0.008 µg/mL; in [3], 0.016 µg/mL; in series [4] it was 0.5 µg/mL; in [5] it was 0.031 µg/mL; in series [6], 1 µg/mL. Besides, the MIC turned out to be 0.063 µg/mL in [7]; 0.125 µg/mL in series [8]; 0.016 µg/mL in [9]; 0.125 µg/mL in series [10]; 0.5 µg/mL in series [11]; 0.125 µg/mL in [12]. The Survival in series [13] and in [14] was 21 days throughout. For the same compound, in series [15], the Activity entry is listed as “Non-toxic”.
Regarding `CCC(C)n1ncn(-c2ccc(N3CCN(c4ccc(OCC5COC(Cn6cncn6)(c6ccc(Cl)cc6Cl)O5)cc4)CC3)cc2)c1=O` (centres undefined) [ITRACONAZOLE], the MIC was 0.125 µg/mL (≈ 0.177 µM) in series [1]; 0.031 µg/mL (≈ 0.0439 µM) in series [2]; 0.25 µg/mL (≈ 0.354 µM) in [3]; 1 µg/mL (≈ 1.42 µM) in series [4]; 0.125 µg/mL (≈ 0.177 µM) in [5]; 1 µg/mL (≈ 1.42 µM) in series [6]. Also, the MIC in [7] was determined as 0.5 µg/mL (≈ 0.709 µM); in [8], 0.5 µg/mL (≈ 0.709 µM); in [9] it was 0.25 µg/mL (≈ 0.354 µM); in series [10], 0.25 µg/mL (≈ 0.354 µM); in series [11] it was 0.5 µg/mL (≈ 0.709 µM); in series [12], 0.25 µg/mL (≈ 0.354 µM).
Consider `C[C@@H](S[C@H]1CO[C@H](/C=C/C=C/c2ccc(C(F)(F)F)cc2)OC1)[C@](O)(Cn1cncn1)c1ccc(F)cc1F.O=C(O)C(=O)O`, for which the MIC in [1] turned out to be 0.125 µg/mL; in [2] it was 0.016 µg/mL; in series [3] it was 0.125 µg/mL; in series [4] it was 1 µg/mL; in series [5], 0.063 µg/mL; in [6], 1 µg/mL. For the same compound, the minimal inhibitory concentration (MIC) in [7] was determined as 0.25 µg/mL; in series [8], 0.125 µg/mL; in [9], 0.016 µg/mL; in series [10], 0.25 µg/mL; in [11], 0.5 µg/mL; in series [12], 0.25 µg/mL.
`C[C@@H](C[C@H]1CO[C@H](/C=C/C=C/C=C/c2ccc(C(F)(F)F)cc2)OC1)[C@](O)(Cn1cncn1)c1ccc(F)cc1F.O=C(O)C(=O)O`: the MIC in [1] was 0.125 µg/mL; in series [2], 0.031 µg/mL; in [3], 0.125 µg/mL; in [4], 0.5 µg/mL; in [5], 0.125 µg/mL; in [6], 2 µg/mL. Further, the MIC worked out at 0.25 µg/mL in [7]; 0.25 µg/mL in series [8]; 0.125 µg/mL in series [9]; 0.5 µg/mL in [10]; 1 µg/mL in series [11]; 0.5 µg/mL in [12].
For `C[C@@H](S[C@H]1CO[C@H](c2ccc(C(F)(F)F)cc2)OC1)[C@](O)(Cn1cncn1)c1ccc(F)cc1F`, the MIC in series [1] was 0.016 µg/mL (≈ 0.031 µM); in series [2] it was at most 0.008 µg/mL; in [3] it was 0.063 µg/mL (≈ 0.122 µM); in series [4], 1 µg/mL (≈ 1.94 µM); in series [5], 0.031 µg/mL (≈ 0.0601 µM); in series [6], 1 µg/mL (≈ 1.94 µM). Besides, the MIC in series [7] is 0.25 µg/mL (≈ 0.485 µM); in [8] it was 0.5 µg/mL (≈ 0.97 µM); in series [9] it was 0.031 µg/mL (≈ 0.0601 µM); in series [10], 1 µg/mL (≈ 1.94 µM); in [11], 2 µg/mL (≈ 3.88 µM); in series [12], 1 µg/mL (≈ 1.94 µM).
As to `C[C@@H](C[C@H]1CO[C@H](c2ccc(C(F)(F)F)cc2)OC1)[C@](O)(Cn1cncn1)c1ccc(F)cc1F.O=C(O)C(=O)O`, the minimum inhibitory concentration (MIC) in series [1] was 0.016 µg/mL; in series [2], at most 0.008 µg/mL; in [3], 0.016 µg/mL; in [4], 0.5 µg/mL; in [5] it was 0.016 µg/mL; in series [6], 1 µg/mL. Also, the MIC in series [7] came to 0.125 µg/mL; in [8], 0.125 µg/mL; in series [9], 0.031 µg/mL; in series [10], 0.25 µg/mL; in [11], 1 µg/mL; in series [12], 0.25 µg/mL.
For the compound `OC(Cn1cncn1)(Cn1cncn1)c1ccc(F)cc1F` [FLUCONAZOLE], the MIC in series [1] was 0.5 µg/mL (≈ 1.63 µM); in series [2] it was 0.25 µg/mL (≈ 0.816 µM); in [3], above 4 µg/mL; in [4], above 4 µg/mL; in [5] it was 0.5 µg/mL (≈ 1.63 µM); in [6], above 4 µg/mL. Moreover, the MIC in series [7] was above 4 µg/mL; in [8], 2 µg/mL (≈ 6.53 µM); in series [9] it was above 4 µg/mL; in series [10] it was above 4 µg/mL; in series [11] it was above 4 µg/mL; in series [12] it was above 4 µg/mL. Moreover, in [16], the Activity came out at 60%.
On to `C[C@@H](S[C@H]1CO[C@H](/C=C/c2ccc(C(F)(F)F)cc2)OC1)[C@](O)(Cn1cncn1)c1ccc(F)cc1F`, for which the MIC in [1] is 0.063 µg/mL (≈ 0.116 µM); in series [2], 0.016 µg/mL (≈ 0.0295 µM); in [3] it was 0.125 µg/mL (≈ 0.231 µM); in series [4], 2 µg/mL (≈ 3.69 µM); in series [5], 0.031 µg/mL (≈ 0.0572 µM); in series [6], 1 µg/mL (≈ 1.85 µM). The MIC came out at 0.25 µg/mL (≈ 0.462 µM) in series [7]; 0.031 µg/mL (≈ 0.0572 µM) in series [8]; 0.016 µg/mL (≈ 0.0295 µM) in series [9]; 0.25 µg/mL (≈ 0.462 µM) in [10]; 1 µg/mL (≈ 1.85 µM) in series [11]; 0.25 µg/mL (≈ 0.462 µM) in [12].
Take `C[C@@H](S[C@H]1CO[C@H](/C=C/C=C/C=C/c2ccc(C(F)(F)F)cc2)OC1)[C@](O)(Cn1cncn1)c1ccc(F)cc1F.O=C(O)C(=O)O`: the MIC in series [1] is 0.25 µg/mL; in [2], 0.031 µg/mL; in series [3], 1 µg/mL; in series [4] it was above 4 µg/mL; in [5], 0.25 µg/mL; in series [6] it was above 4 µg/mL. The MIC in [7] worked out at 1 µg/mL; in series [8] it was 2 µg/mL; in [9], 0.5 µg/mL; in series [10] it was 2 µg/mL; in [11] it was 4 µg/mL; in series [12], 2 µg/mL.
